Common to all, as to format: cell-based, human
Experiment [1] concerns p-Akt, phosphorylation of its downstream proteins and p-Erk. Briefly: Western blot of p-Akt, its downstream proteins and p-Erk in U87 cells. The note with it: 70 μM ON1231120 or 10 μM ON1231320, 1 h. A digest of the protocol: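 U87 cells on 10 cm plates, 1 h exposure to test compound. Lysates were prepared in buffer with PMSF and phosphatase/protease inhibitors, sonicated, held 30 min on ice and cleared at 21,000 × g for 10 min at 4°C. Blotting used 20 μg protein on SDS-PAGE and PVDF, blocked in 5% nonfat milk. Primary antibodies 1 h at room temperature or overnight at 4°C.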
In general terms: A western blot detects proteins with antibodies after separation by electrophoresis.

In experiment [2] the test system is U87 cells. Kind of experiment: Flow cytometric cell cycle analysis. The note with it: 24 h, 13.3 μM GFN, control 66 ± 0.9%. Background: A flow cytometer gives signals particle by particle.
Experiment [3] has as its system U87 cells. Briefly: Annexin V apoptosis by flow cytometry. The note with it: 24 h. Summed up:
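U87 cells in 12-well plates, cultured overnight, then exposed 24 h to test compound (6.3 μM), an EGFR inhibitor (13.3 μM) or both. Floating and attached cells were pooled and stained with Annexin V-FITC (10 μg/ml) in HEPES-buffered saline (pH 7.4) with Ca2+ and Mg2+. Flow cytometry at 5000 events/sample. Reported as mean ± S.D. of three experiments.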

Here are results for two compounds from article PMC4013241 (Molecular cancer therapeutics, 2014).

On to `Cn1c(=O)c(S(=O)(=O)c2ccc(F)cc2F)cc2cnc(Nc3ccc4[nH]ccc4c3)nc21` [ON1231320], for which the “effects on p-Akt, its downstream proteins and p-Erk” value in experiment [1] is reported as “negligible effects”. For the compound `COc1cc2ncnc(Nc3ccc(F)c(Cl)c3)c2cc1OCCCN1CCOCC1` [GFN, gefitinib, reference compound], in experiment [2], the “percentage of cells in the G1 phase” value turned out to be 80.9 ± 2.5%. Besides, in experiment [3], the “apoptotic cell death (Annexin V staining)” value is recorded as “did not cause apoptotic cell death”.
